CHRM5 antagonist – human M5 muscarinic receptor antagonists, primary screen, CHO cells, Fluo-8 calcium fluorescence. Muscarinic acetylcholine receptor M5 (Homo sapiens), P08912. CHO-hM5 cells, ACh EC80. inhibition, % at 3 µM. 0.59% of 360,000 active. AID 624040, 2012;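 active = inhibition above a per-plate cutoff, the mean of that plate's test compounds plus 3 SD, cut at about 27% in these data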;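 note: 0% = acetylcholine EC80 with DMSO and 100% = DMSO without agonist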
M5 ag – human M5 muscarinic receptor agonists, primary screen, CHO-K1 cells, Fluo-8 calcium fluorescence; activation, % at 3 µM; 0.19% of 360,000 active; CHO-K1 hM5 cells; 0% DMSO wells, 100% maximal acetylcholine response;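 active = activation above the run's mean over test compounds plus 3 SD, cut at about 23% in these data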;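 note: signal is peak over basal fluorescence ratio across the kinetic read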
CHRM4 agonist – human M4 muscarinic receptor agonists, primary screen, CHO-K1 cells, Fluo-8 calcium fluorescence; CHO-K1 hM4/Gqi5; vehicle 0%, full acetylcholine response 100%; activation, % at 3 µM; 0.14% of 360,000 active; AID 624127, 2012;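 active = activation above the run mean over all test wells plus 3 SD, cut at about 32% in these data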;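 note: peak over basal fluorescence ratio per well then scaled between controls; 0% = DMSO wells and 100% = acetylcholine at EC100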
Target sequence (P08173 whole entry, looked up): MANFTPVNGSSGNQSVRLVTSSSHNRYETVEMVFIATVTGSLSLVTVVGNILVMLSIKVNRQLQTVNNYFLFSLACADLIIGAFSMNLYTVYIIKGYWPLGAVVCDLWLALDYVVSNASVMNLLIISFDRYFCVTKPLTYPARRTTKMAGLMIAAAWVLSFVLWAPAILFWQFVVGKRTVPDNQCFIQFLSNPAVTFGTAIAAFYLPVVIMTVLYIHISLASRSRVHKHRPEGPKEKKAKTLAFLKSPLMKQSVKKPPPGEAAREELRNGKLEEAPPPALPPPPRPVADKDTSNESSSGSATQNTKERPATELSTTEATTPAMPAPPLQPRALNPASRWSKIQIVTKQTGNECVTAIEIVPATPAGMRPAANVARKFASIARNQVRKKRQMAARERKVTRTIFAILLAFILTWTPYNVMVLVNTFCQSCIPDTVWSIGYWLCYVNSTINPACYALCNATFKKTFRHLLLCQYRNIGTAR
M5 PAM – human M5 muscarinic receptor positive allosteric modulators, primary screen, CHO-K1 cells, Fluo-8 calcium fluorescence | Muscarinic acetylcholine receptor M5 (Homo sapiens), P08912 | AID 624038, 2012 | activation, % at 3 µM | CHO-K1 hM5, ACh EC20 PAM; 0% = ACh EC20, 100% = ACh EC100 | 0.3% of 360,000 active;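 active = activation above the run cutoff, the mean activation of all test compounds plus 3 SD, cut at about 18% in these data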
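Assay system: CHO-K1 hM5 cells / Incubation: Fluo-8 loading 80 min at 37 °C plus 30 min room temperature / Technique: Fluo-8 calcium dye fluorescence, kinetic read / Repeats: single replicate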
CHRM4 antagonist – human M4 muscarinic receptor antagonists, primary screen, CHO cells, Fluo-8 calcium fluorescence; inhibition, % at 3 µM; CHO-hM4 cells, ACh EC80; Muscarinic acetylcholine receptor M4 (Homo sapiens), P08173; 0.73% of 360,000 active; AID 624125, 2012;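 active = inhibition above its plate's cutoff, the mean inhibition of sample wells plus 3 SD, cut at about 27% in these data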;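 note: 0% = acetylcholine EC80 with DMSO and 100% = DMSO without agonist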
M4 PAM – human M4 muscarinic receptor positive allosteric modulators, primary screen, CHO-K1 cells, Fluo-8 calcium fluorescence; Muscarinic acetylcholine receptor M4 (Homo sapiens), P08173; CHO-K1 hM4/Gqi5, ACh EC20; 0% = ACh EC20, 100% = maximal ACh; activation, % at 3 µM; 0.4% of 360,000 active;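 active = activation above its plate's cutoff, the mean activation of sample wells plus 3 SD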
* hit, by the source's call. Hits are enriched below; roughly 1.8% of the tested compounds scored in any of these assays.

SMILES	CHRM5 antagonist	M5 ag	CHRM4 agonist	M5 PAM	CHRM4 antagonist	M4 PAM
COc1cc(C2C=C(c3cccs3)Nc3ncnn32)cc(OC)c1OC (configuration not stated)	16	19	34*	-9	10	-14
COc1ccc(Cl)cc1Cn1c(C)c(C(=O)NCc2ccc(C#N)cc2)sc1=O	3	5	7	-10	12	-16
CCN(CC)CCOC(=O)c1ccc(NC(=O)C2(c3ccccc3)CCCC2)cc1	36*	-15	3	-41	21	-13
O=C(CSc1nc(C(F)(F)F)cc(=O)[nH]1)Nc1cccc2ccccc12	-18	-2	0	17	-8	22*
O=C(NC1CCCCC1)c1cc2c(cc1Cl)N1CCCCCC1=NS2(=O)=O	0	1	1	2	-12	7
CCc1nn(-c2cc(Cl)ccc2OC)c2c1C(=O)CCC2	-11	-5	-1	18*	-2	10
Cn1cc(C(=O)N2CCN(c3ccccn3)CC2)c(=O)c2cc(S(=O)(=O)N3CCOCC3)ccc21	-4	-2	1	20*	-7	8
COc1cccc(CNC(=O)CCN2C(=O)[C@@H]3Cc4ccccc4CN3C2=O)c1	-3	-4	2	0	-27	20*
CCOC(=O)[C@@H]1[C@H]2COc3ccccc3[C@@H]2N2C(=O)N(c3ccc(OC)cc3)C(=O)[C@]12C	2	1	0	10	-4	7
CCOc1ncccc1C(=O)N1CCN(S(=O)(=O)c2ccc(Br)cc2Cl)CC1	-1	-5	0	7	-15	4
CC1CCCCC12NC(=O)N(CC(=O)Nc1cccnc1)C2=O (configuration not stated)	3	-1	0	2	0	2
c1ccc(OCCOCCN2CCN(C(c3ccccc3)c3ccccc3)CC2)cc1	52*	-8	1	-22	86*	-44
CC(C)C(=O)c1c(C(C)C)nn2ccccc12	2	0	0	-3	-11	1
CCOC(=O)c1c(-c2ccc(C)cc2)csc1NC(=O)/C(C#N)=C/c1ccc(O)c(OC)c1	-13	5	3	8	2	1
COc1cccc(CNC(=O)CCC2CCCN(c3cc(C)nc(N4CCCC4)n3)C2)c1 (configuration not stated)	7	-9	0	3	28*	-23
CCCOc1ccc(C(=O)NCCCn2ccnc2)cc1	-3	-3	1	1	13	-3
Cc1c(-c2ccccc2)[n+](=O)c(-c2ccc(Cl)cc2)c(C)n1[O-]	30*	-2	16	-11	-2	0
COc1ccc(S(=O)(=O)N2CC3CCCN3c3cc(C(F)(F)F)ccc32)cc1 (configuration not stated)	-2	-9	0	-11	2	-2
CCC1CCCCN1CCNS(=O)(=O)c1ccc2c(c1)oc(=O)n2C (configuration not stated)	0	-1	0	-1	29*	-14
COc1cc(C=O)ccc1OCCCOc1ccccc1C(=O)O	-12	1	0	6	10	32*
CC(C)(C)c1cc(-c2nc(N)nc(N)n2)c(O)c(C(C)(C)C)c1	-13	5	0	24*	-1	10
CNC(=S)Nn1cnc2ccccc21	-15	3	0	22*	-1	8
Cc1ccc(NC(=O)CSc2ncnc3ccccc23)cc1S(=O)(=O)N1CCCCC1	30*	3	14	-18	7	-16
COc1ccc(NC(=O)c2cc(C3CCCCN3C(=O)c3ccccc3)on2)c(C)c1 (configuration not stated)	6	-1	2	-2	-4	1
NC(=O)C1CCN(C(=O)NC(=O)c2ccccc2)CC1	-2	-3	1	-1	7	-2
SMILES	CHRM5 antagonist	M5 ag	CHRM4 agonist	M5 PAM	CHRM4 antagonist	M4 PAM
Cc1csc(SCc2nnc(-c3ccc(Cl)cc3)o2)n1	-1	-1	-1	1	9	7
Cc1n[nH]c(C)c1N1C(=O)c2cccc3c(N4CCCCCC4)ccc(c23)C1=O	54*	76*	85*	-21	41*	-29
COc1ccc2[nH]c3c(c2c1)CCN1C(=O)C(CC(=O)NCc2ccco2)C[C@H](C(=O)N2CCCCC2)[C@@]31CCc1ccccc1 (some centres not stated)	9	1	0	-4	-2	-2
CCN1CCC(CN2CCNC2=S)CC1	-6	-1	0	4	-1	0
O=C(O)CC1(O)C(=O)N(Cc2ccccc2)c2ccccc21 (configuration not stated)	0	1	0	1	3	-3
C[C@H](CO)N1C[C@H](C)[C@@H](CN(C)Cc2ccc(O)cc2)OCc2cnnn2CCCC1=O	4	-1	-1	2	-2	7
O=C(O)c1ccc(NC(=O)C2(c3ccccc3)CCCC2)cc1	6	-3	0	3	-5	4
CCn1c(SCC(=O)NC2CC2)nnc1C(C)Oc1ccccc1 (configuration not stated)	2	-2	1	2	0	1
COC(=O)C[C@H]1C=C[C@H](NC(=O)c2ccccn2)[C@@H](CO)O1	6	2	0	0	-10	10
Cc1ccc(Nc2cc(C)nn2-c2nc(C)cc(=O)[nH]2)cc1	41*	-6	-2	-2	59*	2
CN(C)CC/C=C1\c2ccc(F)cc2Sc2cc(F)c(Cl)cc21	99*	-18	14	-32	99*	-18
COc1ccc(CNC(=O)c2ccc(S(=O)(=O)N3CCCC3)cc2)cc1OC	22	-4	1	0	1	-4
Fc1ccc(-n2nnnc2-c2cnc(-c3cccs3)nc2C(F)(F)F)cc1	47*	2	14	-23	48*	-20
CCN(CC)CCNC(=O)c1ccc(NC(=O)c2ccccc2-c2ccc(C(F)(F)F)cc2)cc1	81*	-7	3	-18	71*	-17
C[C@@H]1CCCCO[C@@H](CN(C)S(=O)(=O)c2ccc(Cl)cc2)[C@@H](C)CN([C@H](C)CO)C(=O)c2cc(N(C)C)ccc2O1	1	-1	0	5	-22	18*
CCCCn1nnnc1NCc1cccnc1	31*	6	2	-2	-6	11
Cc1ccc2cc(C#N)c(SCC(=O)NCC3CCCO3)nc2c1 (configuration not stated)	-6	-1	1	6	-3	26*
